RGS4 act: potentiators or activators of RGS4; HEK293 M3R/inducible RGS4, carbachol calcium flux Fluo4; active compounds read low; B-score at 10 µM; 0.92% of 310,000 active;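 active = B-score of the integrated calcium signal more than 4 SD below the library mean, with starting fluorescence not abnormally high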;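 also: negative B-score means reduced calcium response which marks RGS4 activation or potentiation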
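test system = HEK293 cells with stable M3R and inducible RGS4 | schedule = recording 10 s baseline at 1 Hz, 100 s post-agonist | technique = Fluo4-AM (2 µM) calcium-flux fluorescence, kinetic read | measure = Agonist-evoked peak-minus-minimum fluorescence over baseline, integrated ratio, B score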
MrgX1 allo act: allosterically activates human MrgX1 receptor signaling. MrgX1-HEK293, Fluo-4 calcium flux, FDSS; active compounds read high. B-score at 10 µM. Q96LB2. 0.63% of 310,000 active;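 active = plate-corrected calcium response at least 3 library SD above typical, normal starting fluorescence, not activating the receptor alone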;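 also: compound read alongside a low EC10 to EC30 dose of BAM8-22 agonist; peak minus trough fluorescence over baseline measured at the second addition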
Target sequence (Q96LB2 whole entry, looked up): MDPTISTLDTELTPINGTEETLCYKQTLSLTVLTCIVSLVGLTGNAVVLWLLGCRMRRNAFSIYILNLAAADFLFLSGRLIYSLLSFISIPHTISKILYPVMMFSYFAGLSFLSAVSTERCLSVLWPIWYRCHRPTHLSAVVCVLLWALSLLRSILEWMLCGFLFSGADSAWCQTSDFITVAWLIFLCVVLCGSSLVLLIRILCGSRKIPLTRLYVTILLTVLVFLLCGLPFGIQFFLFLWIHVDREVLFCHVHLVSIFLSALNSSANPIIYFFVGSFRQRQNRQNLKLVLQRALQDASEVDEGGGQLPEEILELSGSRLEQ
MrgX1 agonist: human MrgX1 receptor agonism, primary screen; MrgX1-HEK293 cells, Fluo-4 calcium fluorescence, agonist mode; active compounds read high; B-score at 10 µM; Q96LB2; AID 588627; 0.44% of 310,000 active;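 active = calcium response B-score plate-corrected fluorescence ratio at least 3 library SD, with starting fluorescence B-score inside 5 SD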
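Test system: HEK293 cells stably expressing human MrgX1 receptor; amount: 15,000 cells per well; doses: compound delivered in addition one of three; times: overnight plating before 1 h dye loading; detection: Fluo-4 NW calcium-flux fluorescence, kinetic read; read-out basis: B-scored fluorescence response ratio; controls: positive and negative controls per plate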
RGS4 block: inhibitors of human RGS4 | B-score at 10 µM | 0.45% of 310,000 active | HEK293 M3R/RGS4 inducible, Fluo-4 calcium flux; active compounds read high; triggered by carbachol at its EC20 | AID 463165;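 active = B-score, a plate-corrected calcium signal, over three deviations above library mean, with baseline fluorescence within five deviations of library mean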;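 also: RGS4 expression induced by doxycycline in cells with stable M3 receptor; B-score is computed from the integrated fluorescence ratio over baseline after carbachol; higher B-score means a larger calcium signal and so more RGS4 inhibition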
MrgX1 antagonist: blocks BAM8-22 activation of human MrgX1 receptor. B-score at 10 µM. 1.3% of 310,000 active. Q96LB2. MRGX1-HEK293 calcium flux, Fluo-4, BAM8-22 antagonism; active compounds read low;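 active = calcium-response B-score plate-corrected more than 3 library SD below zero, starting fluorescence within 5 deviations, no agonist response on first addition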;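 also: peak minus trough fluorescence over baseline after final BAM8-22 challenge near maximal dose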
* hit, by the source's call; i = inactive; ! = not active in a repeat. Rows were chosen to be rich in hits. Some 3.5% of all compounds tested hit in one or more screens of this group.

SMILES | RGS4 act | MrgX1 allo act | MrgX1 agonist | RGS4 block | MrgX1 antagonist
Cc1ccc(S(=O)(=O)N(C)C)cc1NC(=O)c1cncc(Br)c1 | i | i | i | i | i
CN(C)c1ccc(/C=C2\C(=N)N3N=C(CC(=O)N4CCCCC4)SC3=NC2=O)cc1 | i | i | 54.9* | i | i
CCC1CCCCN1CCCNS(=O)(=O)c1ccc2c(c1)oc(=O)n2C (configuration not stated) | i | 17.6* | i | i | i
COc1ccc(/C=C/c2ccc3cccc(O)c3n2)c(OC)c1OC | i | i | i | i | i
O=C(NNC(=S)NC(=O)c1ccccc1[N+](=O)[O-])c1ccccc1 | i | i | i | i | i
COc1ccc(C(=O)Cn2c(C(=O)/C=C/c3ccccc3)nc3ccccc32)cc1 | i | i | i | i | i
CCCN1C(=O)/C(=C/c2c(NCCCOC(C)C)nc3c(C)cccn3c2=O)SC1=S | i | i | i | i | -10.4*
CC1CCCN(Cc2ccc(OCc3ccccc3)cc2)C1 (configuration not stated) | -7.59* | i | i | i | i
Cc1ccccc1Cn1nc(C)c(NC(=O)C2c3ccccc3Oc3ccccc32)c1C | i | i | i | i | i
Cc1ccc[n+](C2C(c3ccc([N+](=O)[O-])cc3)C(C#N)=C([S-])NC2(O)C2CC2)c1 (configuration not stated) | i | i | i | i | i
CC(=O)Nc1ccc(NC(=O)C(C)OC(=O)CCCOc2ccc(Cl)cc2C)cc1 (configuration not stated) | i | i | i | i | -7.84*
Cc1ccc(-c2nc(N)s[n+]2-c2ccccc2)cc1 | -9.85* | i | i | i | i
CCCCN(C)S(=O)(=O)c1ccc(C(=O)Nc2nnc(-c3cccs3)o2)cc1 | i | i | 30.9* | i | i
CC1O[C@@H](O[C@H](C)CC[C@@H](C)O[C@H]2OC(C)[C@@H](O)C[C@H]2O)C(O)C[C@H]1O (some centres not stated) | i | i | i | i | i
C=CCn1c(-c2ccc([N+](=O)[O-])cc2)n[nH]c1=S | -7.68* | i | i | i | i
O=C1NC(=S)N(C(=O)c2ccc(F)cc2)/C1=C/c1ccccc1 | i | i | i | i | -5.5*
Cc1onc(-c2ccccc2Cl)c1C(=O)NCc1nc(-c2ccc(C(F)(F)F)cc2)no1 | i | i | i | i | i
Cn1c(-c2c(N)n(-c3ccccc3)c3nc4ccccc4nc23)nc2ccccc21 | i | i | i | i | i
Cc1ccc2c(c1)nnn2C1CCN(S(=O)(=O)c2ccc(C(=O)NC3CCCC3)cc2)CC1 | i | i | i | i | i
CC(C)(C)NC(=O)[C@@H]1C[C@@H]2CCCC[C@@H]2CN1C[C@@H](O)[C@H](Cc1ccccc1)NC(=O)[C@H](CC(N)=O)NC(=O)c1ccc2ccccc2n1 | i | i | i | i | -5.98*!
CC1=CC(=Nc2c(C)n(C)n(-c3ccccc3)c2=O)C=CC1=O | i | i | i | 10.6* | i
COc1ccccc1NS(=O)(=O)c1ccc(C)c(C(=O)NCCCN2CCCC2=O)c1 | i | i | i | i | -9.11*
COC(=O)Nc1nn(-c2ccc(OC)cc2)c(=O)c(C#N)c1C | i | i | i | i | i
Cc1ccc(S(=O)(=O)N2CCN(C(=O)COC(=O)C3CCC3)CC2)cc1 | i | i | i | i | i
Cc1sc2ncnc(NCCCO)c2c1C | i | i | i | i | i
SMILES | RGS4 act | MrgX1 allo act | MrgX1 agonist | RGS4 block | MrgX1 antagonist
CCN(CC)CCCNC(=S)N1CCN(c2nc3ccccc3n2CC)CC1 | i | i | i | i | i
CCCCCCCCCCCCN1[C@@H](CC(=O)O)c2cc(F)ccc2S1(=O)=O | -7.69* | i | i | i | i
CCOc1cc2[nH]c(=O)n(CCCC(=O)N(C)Cc3ccccc3)c(=O)c2cc1OCC | i | 7.92* | i | i | i
CCOC(=O)C1CCC(CN(Cc2ccccc2)S(=O)(=O)c2ccc([N+](=O)[O-])cc2)CC1 (configuration not stated) | i | i | i | i | i
CCN1C(=O)c2cccc3c(S(=O)(=O)Nc4ccncc4)ccc1c23 | i | i | i | i | i
CCOC(=O)C1CCCN(C(c2ccccn2)c2c(C)[nH]c3ccccc23)C1 (configuration not stated) | -8.36* | i | i | i | i
Cc1ccc(C)c(NC(=S)NCc2ccc3c(c2)OCO3)c1 | -7.19* | i | i | i | i
